Results of several laboratories.
Each line is one published result; the experiments were not run side by side.
Target: Phosphatidylinositol 4,5-bisphosphate 3-kinase catalytic subunit beta isoform (PIK3CB, Homo sapiens, UniProt P42338)

| SMILES | test | setting | remaining binding |
| --- | --- | --- | --- |
| CN(CCCC(F)(F)F)c1nccc(-c2cnn3ncccc23)n1 | binding | 1 µM | 100% |
| CCC(=N\O)/C(C)=C/c1ccc(F)cc1 | cell-free assay, competition with immobilised ligand | 1 µM | 99% |
| c1cncc(-c2cccc(Nc3nccc(NC4CCCCC4)n3)c2)c1 | binding, competition with immobilised ligand | 10 µM | 100% |
| O=C(c1ccc(Nc2nccc(-c3cc4ccccc4s3)n2)cc1)N1CCC(N2CCCC2)CC1 | binding, competition with immobilised ligand | 1 µM | 86% |
| C=CC(=O)N1CCC(C(=O)NCC(=O)N2CCN(c3nc(-c4cnc(N)nc4C(F)F)nc(N4CCOCC4)n3)CC2)CC1 | binding, competition with immobilised ligand | 1 µM | 0.05% |
| COc1ncc2cc3ccccc3nc2c1C#N | cell-free assay, competition with immobilised ligand | 5 µM | 100% |
| O=c1nc(-c2ccccn2)sc2ccccc12 | cell-free assay, competition with immobilised ligand | 1 µM | 100% |
| Cc1cnc(Nc2ccc(C(=O)N3CCC(N4CCCC4)CC3)cc2)nc1-c1cc2ccccc2s1 | binding, competition with immobilised ligand | 1 µM | 99% |
| O=C(NCC1CCOCC1)c1n[nH]cc1NC(=O)c1c(F)cccc1F | binding, competition with immobilised ligand | 1 µM | 91% |
| C[C@@H]1CN(c2cc(-c3n[nH]c4ccc(OC5(C)CC5)cc34)ncn2)C[C@H](C)O1 | cell-free assay, competition with immobilised ligand | 0.1 µM | 59% |
| C[C@@H](c1ccc(-n2cnc3c(N)ncnc32)cc1)N1CCc2nn(C)c(Cc3ccccc3)c2C1=O | binding, competition with immobilised ligand | 0.1 µM | 99% |
| O=C(NCc1ncc(C(F)(F)F)cc1Cl)c1ccc2c(c1)C1(CCS(=O)(=O)CC1)[C@H](C1CC1)N2S(=O)(=O)c1ccc(F)cc1 | cell-free assay, competition with immobilised ligand | 1 µM | 68% |
| Cc1cnn2ncc(-c3ccnc(N(C)C)n3)c2c1 | binding | 1 µM | 74% |
| COc1cnc(Nc2cccc(S(N)(=O)=O)c2)nc1N1CCN(c2ccccc2)CC1 | binding, competition with immobilised ligand | 1 µM | 86% |
| O=C(NCCCN1CCOCC1)c1ccc(Nc2nccc(-c3cc4ccccc4s3)n2)cc1 | binding, competition with immobilised ligand | 1 µM | 100% |
| N[C@H]1CCN(c2nccc(-c3cnn4ncccc34)n2)C1 | binding | 1 µM | 100% |
| CNCc1ccccc1-c1csc([C@H](C)Nc2nc(C)nc3cc(OC)c(OC)cc23)c1 | cell-free assay, competition with immobilised ligand | 1 µM | 89% |
| COc1ccnn2ncc(-c3ccnc(N(C)C)n3)c12 | binding | 1 µM | 75% |
| Nc1ncc2c(n1)-c1c([nH]c3ccc(C#CC4CC4)cc13)CCCC2 | binding, competition with immobilised ligand | 1 µM | 100% |
| COc1ccc2c(O[C@@H]3C[C@H]4C(=O)N[C@]5(C(=O)O)CC5/C=C\CCCCC[C@H](NC(=O)OC5CCCC5)C(=O)N4C3)cc(-c3csc(NC(=O)C(C)C)n3)nc2c1C (stereo partly drawn) | cell-free assay, competition with immobilised ligand | 1 µM | 62% |
| CN(C)c1nccc(-c2cnn3ncccc23)n1 | binding | 1 µM | 50% |
